One series deals with CYP7A1 mRNA. The experiment in a line: Expression of CYP7A1 mRNA. It is filed as cell-based. The settings on record: HepG2 cells, 50 μM, 6 h, DMEM with 10% FCS; fold of control (0.1% DMSO). A digest of the protocol:
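HepG2 cells were grown in DMEM with 10% FBS, 1% glutamine, penicillin/streptomycin and amphotericin B. They were then exposed in the same medium to test compound or positive control at 50 μM (DMSO 0.1% final) for 6 h. Total RNA (900 ng) was reverse-transcribed with oligo d(T)16 primers. SYBR Green qPCR measured CYP7A1, normalised to β2-microglobulin.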

The next series has as its target T1, full length murine FXR (Mus musculus, UniProt Q60641).
T1 sequence (Q60641 1-488): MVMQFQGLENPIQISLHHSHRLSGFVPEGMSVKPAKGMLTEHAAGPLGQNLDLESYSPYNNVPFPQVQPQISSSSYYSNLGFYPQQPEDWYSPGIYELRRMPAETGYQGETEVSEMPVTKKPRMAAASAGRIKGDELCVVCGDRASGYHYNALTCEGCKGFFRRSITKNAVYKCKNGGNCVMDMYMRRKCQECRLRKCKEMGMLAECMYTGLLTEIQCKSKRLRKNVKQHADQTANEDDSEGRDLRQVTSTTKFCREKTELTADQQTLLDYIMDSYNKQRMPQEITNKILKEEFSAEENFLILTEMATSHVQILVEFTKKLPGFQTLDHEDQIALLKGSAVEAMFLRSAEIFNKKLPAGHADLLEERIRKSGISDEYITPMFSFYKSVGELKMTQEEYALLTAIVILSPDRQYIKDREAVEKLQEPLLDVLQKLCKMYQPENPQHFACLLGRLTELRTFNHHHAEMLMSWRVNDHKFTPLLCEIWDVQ
T1 sequence (P28700 1-467 partner): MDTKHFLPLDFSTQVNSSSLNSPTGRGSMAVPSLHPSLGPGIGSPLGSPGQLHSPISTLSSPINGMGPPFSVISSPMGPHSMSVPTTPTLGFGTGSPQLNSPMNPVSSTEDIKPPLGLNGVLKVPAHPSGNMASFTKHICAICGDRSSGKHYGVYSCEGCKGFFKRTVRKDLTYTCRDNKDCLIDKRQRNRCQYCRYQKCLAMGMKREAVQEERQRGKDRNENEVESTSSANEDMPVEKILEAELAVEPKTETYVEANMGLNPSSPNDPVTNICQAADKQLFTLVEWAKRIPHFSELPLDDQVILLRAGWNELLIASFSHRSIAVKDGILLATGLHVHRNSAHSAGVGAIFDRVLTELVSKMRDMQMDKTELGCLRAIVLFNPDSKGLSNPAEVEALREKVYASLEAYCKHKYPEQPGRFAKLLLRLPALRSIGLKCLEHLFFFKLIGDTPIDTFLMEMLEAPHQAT
Nature of the series: FXR reporter gene. It is filed as cell-based. The following applies: HEK293 cells, increasing concentrations (0–100 μM).

Structures are written as SMILES.

As for `CCCCc1ccc([C@@H](CC(=O)c2ccccc2)c2ccccc2)cc1` [Compound 20], the “levels of CYP7A1 mRNA” value in the series on CYP7A1 mRNA is reported as “significantly decreased”. At full length murine FXR, the “FXR agonism in reporter assay (result in words)” value is “dose–dependent FXR-agonism”.
In the same order, the values of `COc1ccc(N2CCN(C[C@H](O)COc3cc4c(c5c3CCCC5)CCCC4)CC2)cc1` [Compound 19] are “significantly decreased” and “dose–dependent FXR-agonism”.

(Values after paper PMC3254253 (Bioorganic & Medicinal Chemistry, 2011).)
